Experimental findings from ChEMBL document CHEMBL1145926, “Polyamine-iron chelator conjugate” (J Med Chem, 2003) are described below.

The test system of assay [1] is L1210. Put plainly: Compound was determined for spermidine (SPD) level in L1210 cells after treatment at a concentration of 0.2 uM and expressed as percent compound found in untreated controls. It is filed as functional, Mus musculus. In a few lines: (§1)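 L1210 cells in RPMI-1640 with 10% FBS, HEPES-MOPS, 1 mM glutamine and 1 mM aminoguanidine were exposed to 0.2 µM during log growth for 48 h. Cells were washed three times in ice-cold incomplete medium, extracted with 0.6 N perchloric acid and freeze-fractured three times. Putrescine, spermidine and spermine were measured by HPLC and expressed as percent of untreated control.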

Assay [2] concerns L1210. The assay can be described thus: Compound was determined for putrescine (PUT) level in L1210 cells after treatment at a concentration of 0.2 uM and expressed as percent compound found in untreated controls. It is filed as functional, Mus musculus. In a few lines:
as §1

In assay [3] the test system is L1210. Put plainly: Compound was tested for the growth inhibition of L1210 cell at a duration of 96 h. It is filed as functional, cell-based. The settings on record: Mus musculus, L1210, 96 h.
Assay [4] relates to L1210. The assay can be described thus: Compound was determined for spermine (SPM) level in L1210 cells after treatment at a concentration of 0.2 uM and expressed as percent compound found in untreated controls. It is filed as functional, Mus musculus. In a few lines:
as §1

Assay [5] has as its target T1, Ornithine decarboxylase (Mus musculus) (UniProt P00860).
T1 sequence (whole entry): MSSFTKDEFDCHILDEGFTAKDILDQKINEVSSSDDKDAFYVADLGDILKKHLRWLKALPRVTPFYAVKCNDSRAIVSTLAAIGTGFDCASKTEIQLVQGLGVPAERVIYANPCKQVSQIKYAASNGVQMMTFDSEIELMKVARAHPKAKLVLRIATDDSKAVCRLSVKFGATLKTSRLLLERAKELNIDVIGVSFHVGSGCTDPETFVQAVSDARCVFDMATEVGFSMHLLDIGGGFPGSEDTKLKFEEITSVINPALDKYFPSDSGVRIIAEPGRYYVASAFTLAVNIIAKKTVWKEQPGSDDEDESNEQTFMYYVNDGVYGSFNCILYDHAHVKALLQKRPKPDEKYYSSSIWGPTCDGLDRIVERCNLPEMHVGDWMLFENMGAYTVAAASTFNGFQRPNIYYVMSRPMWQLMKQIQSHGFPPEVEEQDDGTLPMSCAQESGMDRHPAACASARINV
Put plainly: Compound was tested for the enzyme activity against ornithine decarboxylase (ODC) in L1210 cells and expressed as percent compound found in untreated controls. The format is cell-based. In a few lines: (§2)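 L1210 cells were treated at 1 µM for 4 h. ODC activity was measured as 14CO2 released from [14C]carboxyl-labeled L-ornithine and expressed as percent of untreated control. Controls were untreated cells and 1 µM DEHSPM-treated cells. Results are the mean of at least three experiments.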

In assay [6] the target is T2, S-adenosylmethionine decarboxylase proenzyme 1 (Mus musculus) (UniProt P0DMN7).
T2 sequence (whole entry): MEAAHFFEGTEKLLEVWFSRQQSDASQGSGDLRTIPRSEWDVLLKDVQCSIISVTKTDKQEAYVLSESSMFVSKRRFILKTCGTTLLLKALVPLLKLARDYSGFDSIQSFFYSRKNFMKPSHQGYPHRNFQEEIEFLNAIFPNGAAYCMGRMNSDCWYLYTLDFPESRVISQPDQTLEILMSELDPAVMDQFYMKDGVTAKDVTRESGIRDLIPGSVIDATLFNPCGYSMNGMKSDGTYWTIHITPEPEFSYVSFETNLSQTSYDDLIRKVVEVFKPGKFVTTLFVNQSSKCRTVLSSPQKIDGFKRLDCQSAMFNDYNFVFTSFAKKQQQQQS
The assay can be described thus: Compound was tested for the enzyme activity against S-Adenosyl-methionine decarboxylase in L1210 cells and expressed as percent compound found in untreated controls. The format is cell-based. The gist of the method:
(§3)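 L1210 cells were treated at 1 µM for 6 h. AdoMetDC activity was measured as 14CO2 released from [14C]carboxyl-labeled S-adenosyl-L-methionine and expressed as percent of untreated control. Controls were untreated cells and 1 µM DEHSPM-treated cells. Results are the mean of at least three experiments.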

A short description of assay [7]: Compound was tested for the inhibition of spermidine transporter by using [3H]SPD transport in L1210 cell. The format is functional, cell-based, Mus musculus. The gist of the method: (§4)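 L1210 cell suspensions were incubated in culture medium with [3H]spermidine, either alone or with graduated concentrations of competitor. Cells were pelleted, washed, digested, neutralized and scintillation-counted. Ki was derived from Lineweaver–Burk plots assuming competitive inhibition against spermidine, as the mean of two to three experiments.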

Assay [8] addresses Diamine acetyltransferase 1 (Mus musculus) (UniProt P48026). Put plainly: Compound was tested for the enzyme activity against Spermidine/spermine N1-acetyl transferase (SSAT) in L1210 cells and expressed as percent compound found in untreated controls. It is filed as cell-based. The gist of the method:
(§5)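 L1210 cells were treated for 48 h at 10 µM, or at 0.2 µM for the conjugate. SSAT activity was measured as [14C]N1-acetylspermidine formed from spermidine and [14C]acetyl-CoA, expressed as percent of untreated control. The positive control was 2 µM DENSPM. Results are the mean of at least three experiments.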

The test system of assay [9] is L1210. The assay can be described thus: Compound was determined for spermidine (SPD) level in L1210 cells after treatment at a concentration of 100 uM and expressed as percent compound found in untreated controls. It is filed as functional, Mus musculus.
Assay [10] relates to L1210. The assay can be described thus: Compound was determined for putrescine (PUT) level in L1210 cells after treatment at a concentration of 100 uM and expressed as percent compound found in untreated controls. It is filed as functional, Mus musculus.
The subject of assay [11] is L1210. Put plainly: Compound was determined for spermine (SPM) level in L1210 cells after treatment at a concentration of 100 uM and expressed as percent compound found in untreated controls. The format is functional, Mus musculus.
In assay [12] the test system is L1210. The assay can be described thus: Compound was tested for the growth inhibition of L1210 cell at a duration of 48 h. The settings on record: Mus musculus, L1210, 48 h. The format is functional, cell-based.
Assay [13] relates to L1210. Put plainly: Compound was determined for putrescine (PUT) level in murine L1210 cells after treatment at a concentration of 100 uM and expressed as percent compound found in untreated controls. It is filed as functional, Mus musculus.
Assay [14] relates to L1210. Put plainly: Compound was tested for the growth inhibition of murine L1210 cell at a duration of 96 h. The format is functional, cell-based. The following applies: Mus musculus, L1210, 96 h. In a few lines: (§6)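 Log-phase suspension cultures of murine L1210 cells (0.5–1.0 × 10^5 cells/mL) were grown in RPMI-1640 with 10% FBS and 1 mM aminoguanidine at 37 °C and 5% CO2. Cells were treated, reseeded and counted to give percent of control growth. IC50 is the concentration reducing growth to 50% of control after 48 or 96 h, as the mean of at least two experiments.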

In assay [15] the test system is L1210. The assay can be described thus: Compound was determined for spermine (SPM) level in murine L1210 cells after treatment at a concentration of 100 uM and expressed as percent compound found in untreated controls. It is filed as functional, Mus musculus.
In assay [16] the test system is L1210. The assay can be described thus: Compound was tested for the growth inhibition of murine L1210 cell at a duration of 48 h. The format is functional, cell-based. The following applies: Mus musculus, L1210, 48 h. The gist of the method: as §6
Assay [17] has as its target T1, Ornithine decarboxylase (Mus musculus). Put plainly: Compound was tested for the enzyme activity against ornithine decarboxylase (ODC) in murine L1210 cells and expressed as percent compound found in untreated controls. It is filed as cell-based. The gist of the method: as §2
Assay [18] deals with T2, S-adenosylmethionine decarboxylase proenzyme 1 (Mus musculus). Put plainly: Compound was tested for the enzyme activity against S-Adenosyl-methionine decarboxylase in murine L1210 cells and expressed as percent compound found in untreated controls. The format is cell-based. The gist of the method: as §3
The nature of assay [19]: Compound was tested for the inhibition of spermidine transporter by using [3H]SPD transport in murine L1210 cell. The format is functional, cell-based, Mus musculus. The gist of the method:
as §4

In assay [20] the target is Diamine acetyltransferase 1 (Mus musculus) (UniProt P48026). The assay can be described thus: Compound was tested for the enzyme activity against Spermidine/spermine N1-acetyl transferase (SSAT) in murine L1210 cells and expressed as percent compound found in untreated controls. It is filed as cell-based. The gist of the method: as §5
Sequence of Diamine acetyltransferase 1 (Mus musculus) (P48026 whole entry): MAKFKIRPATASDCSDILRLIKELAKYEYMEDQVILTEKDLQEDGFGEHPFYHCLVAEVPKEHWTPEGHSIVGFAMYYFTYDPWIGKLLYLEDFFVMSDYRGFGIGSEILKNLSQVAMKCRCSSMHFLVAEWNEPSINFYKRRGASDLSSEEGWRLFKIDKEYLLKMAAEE
The subject of assay [21] is L1210. The assay can be described thus: Compound was determined for putrescine (PUT) level in L1210 cells after treatment at a concentration of 50 uM and expressed as percent compound found in untreated controls. It is filed as functional, Mus musculus. The gist of the method:
(§7)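 Murine L1210 leukaemia cells, kept in log-phase suspension in RPMI-1640 with 10% FBS, 1 mM glutamine and 1 mM aminoguanidine at 37 °C, 5% CO2, were treated at 50 μM for 48 h. Cells were washed three times in ice-cold incomplete medium, extracted with 0.6 N perchloric acid and freeze-fractured. Putrescine, spermidine and spermine were then measured by HPLC and expressed as percent of untreated control.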

In assay [22] the test system is L1210. Put plainly: Compound was determined for spermidine (SPD) level in L1210 cells after treatment at a concentration of 50 uM and expressed as percent compound found in untreated controls. The format is functional, Mus musculus. The gist of the method: as §7
Assay [23] concerns L1210. Put plainly: Compound was determined for spermine (SPM) level in L1210 cells after treatment at a concentration of 50 uM and expressed as percent compound found in untreated controls. It is filed as functional, Mus musculus. The gist of the method: as §7

Each structure is given as a SMILES string. Bounds are passed on as bounds.

In general, IC50 refers to the concentration that gives 50% inhibition. Usually Ki stands for the dissociation constant of the complex between target and ligand, obtained from inhibition or displacement. Higher therefore signals a looser hold on the target.

For the compound `Cc1c(O)c(=O)ccn1CCCNCCCCNCCCN`, the Activity worked out at 64% in the assay on L1210 [1]; 33% in the assay with L1210 [2]; 139% in the assay with L1210 [4]; 20% in assay [5]; 77% in assay [6]; 275% in assay [8]. For the same compound, in the assay with L1210 [3], the half-maximal inhibitory concentration (IC50) stood at 0.2 µM. The inhibition constant Ki in assay [7] was 3.7 µM.
For `CCCNCCCCNCCCN`, the Activity was 33% with L1210 [9]; 0% in the assay with L1210 [10]; 103% in the assay with L1210 [11]; 14% in assay [5]; 64% in assay [6]; 500% in assay [8]. For the same compound, the IC50 in the assay with L1210 [12] was over 100 µM. In assay [7], this compound came in with a Ki of 8.5 µM.
Consider `CCNCCCNCCCCNCCCN`, for which the Activity in [8] turned out to be 150%.
As to `CC(=O)NCCCNCCCCNCCCN`, the Activity in the assay with L1210 [13] was 24%; in the assay with L1210 [9], 71%; with L1210 [15] it was 111%; in [17], 25%; in assay [18], 86%; in assay [20], 180%. The IC50 with L1210 [14] and with L1210 [16] was over 100 µM each time. In assay [19], this compound yielded an inhibition constant Ki of 10 µM.
On to `Cc1c(O)c(=O)ccn1C` [DEFERIPRONE], for which the Activity in the assay on L1210 [21] amounted to 104%; in the assay on L1210 [22], 117%; in assay [5], 114%; in [6], 120%; in [8] it was 108%; in the assay on L1210 [23], 127%. In addition, the Ki in assay [7] is over 500 µM.
